Measurements taken from ChEMBL document CHEMBL1828519, “Tricyclic thiazolopyrazole derivatives as metabotropic glutamate receptor 4 positive allosteric modulators” (J Med Chem, 2011).
Values after ≈ are worked out from the molar mass of the structure shown.

What was measured:
[1] = target: T1, Metabotropic glutamate receptor 4 (Homo sapiens, UniProt Q14833); assay: Positive allosteric modulation of human mGlu4 receptor expressed in BHK cells assessed as potentiation of glutamate-induced calcium mobilization after 1 hr by FLIPR assay; type: functional, cell-based
T1 sequence (Q14833 whole entry): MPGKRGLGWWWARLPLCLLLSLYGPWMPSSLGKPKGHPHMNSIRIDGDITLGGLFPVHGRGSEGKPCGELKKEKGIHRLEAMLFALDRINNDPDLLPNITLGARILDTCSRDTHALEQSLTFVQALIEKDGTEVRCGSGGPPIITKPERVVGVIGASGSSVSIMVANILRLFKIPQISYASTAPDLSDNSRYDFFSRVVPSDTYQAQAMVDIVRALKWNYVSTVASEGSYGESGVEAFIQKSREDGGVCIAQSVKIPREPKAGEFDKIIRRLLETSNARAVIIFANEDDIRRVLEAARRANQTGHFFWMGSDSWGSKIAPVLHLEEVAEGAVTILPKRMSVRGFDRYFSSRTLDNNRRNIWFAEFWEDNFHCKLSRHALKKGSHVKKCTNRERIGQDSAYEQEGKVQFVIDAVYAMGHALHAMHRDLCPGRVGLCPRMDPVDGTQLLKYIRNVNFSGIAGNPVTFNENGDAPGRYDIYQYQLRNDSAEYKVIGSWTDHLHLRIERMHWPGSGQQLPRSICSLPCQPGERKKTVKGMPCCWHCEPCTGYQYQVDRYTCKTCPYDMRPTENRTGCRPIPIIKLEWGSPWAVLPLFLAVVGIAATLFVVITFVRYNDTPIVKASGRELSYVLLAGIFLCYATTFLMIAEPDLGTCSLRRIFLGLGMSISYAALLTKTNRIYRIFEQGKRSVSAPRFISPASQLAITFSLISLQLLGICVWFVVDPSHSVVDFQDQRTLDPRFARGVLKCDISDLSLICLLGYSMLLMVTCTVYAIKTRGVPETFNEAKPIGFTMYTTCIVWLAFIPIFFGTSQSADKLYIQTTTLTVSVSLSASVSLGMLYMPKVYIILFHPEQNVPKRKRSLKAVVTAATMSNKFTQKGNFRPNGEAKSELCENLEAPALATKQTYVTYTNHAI
Procedure, shortened: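 Stable BHK line co-expressing human mGlu4 and murine Gα15, plated on poly-D-lysine 24 h ahead. Cells loaded 1 h at 37 °C, 5% CO2 with Calcium 3 dye in HBSS/20 mM HEPES pH 7.4, 0.1% BSA, 2.5 mM probenecid. Test agent added with an EC20 glutamate challenge. Peak fluorescence change read by FLIPR and fitted to the Hill equation. At least two independent runs in duplicate, means reported.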

[2] = Kinetic solubility of the compound at pH 7.4 at room temperature; type: physicochemical; conditions: buffer, read-out: Kinetic_solubility
Procedure, shortened: (§1)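 Kinetic solubility measured from DMSO stock solutions at room temperature. Assay run at the pH named in each line.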

[3] = Apparent permeability of the compound by PAMPA assay; type: ADME
Procedure, shortened: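 Passive permeability measured in a PAMPA assay.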

[4] = Intrinsic clearance in rat microsomes; type: ADME, Microsome
Procedure, shortened: (§2)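 Intrinsic clearance measured in rat and human liver microsomes. Hepatic blood flow references given as 20 mL/min for rat and 1.5 L/min for human.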

[5] = Intrinsic clearance in human microsomes; type: ADME, Microsome; procedure, shortened: as §2
[6] = Plasma protein binding in rat; type: ADME, cell-free; conditions: read-out: PPB (converted)
[7] = Plasma protein binding in human; type: ADME, cell-free; conditions: read-out: PPB (converted)
[8] = target: T2, Metabotropic glutamate receptor 1 (Homo sapiens, UniProt Q13255); assay: Positive allosteric modulation of mGlu1 receptor assessed as potentiation of glutamate-induced calcium mobilization; type: functional
[9] = target: T3, Metabotropic glutamate receptor 2 (Homo sapiens, UniProt Q14416); assay: Positive allosteric modulation of mGlu2 receptor assessed as potentiation of glutamate-induced calcium mobilization; type: functional
T3 sequence (Q14416 whole entry): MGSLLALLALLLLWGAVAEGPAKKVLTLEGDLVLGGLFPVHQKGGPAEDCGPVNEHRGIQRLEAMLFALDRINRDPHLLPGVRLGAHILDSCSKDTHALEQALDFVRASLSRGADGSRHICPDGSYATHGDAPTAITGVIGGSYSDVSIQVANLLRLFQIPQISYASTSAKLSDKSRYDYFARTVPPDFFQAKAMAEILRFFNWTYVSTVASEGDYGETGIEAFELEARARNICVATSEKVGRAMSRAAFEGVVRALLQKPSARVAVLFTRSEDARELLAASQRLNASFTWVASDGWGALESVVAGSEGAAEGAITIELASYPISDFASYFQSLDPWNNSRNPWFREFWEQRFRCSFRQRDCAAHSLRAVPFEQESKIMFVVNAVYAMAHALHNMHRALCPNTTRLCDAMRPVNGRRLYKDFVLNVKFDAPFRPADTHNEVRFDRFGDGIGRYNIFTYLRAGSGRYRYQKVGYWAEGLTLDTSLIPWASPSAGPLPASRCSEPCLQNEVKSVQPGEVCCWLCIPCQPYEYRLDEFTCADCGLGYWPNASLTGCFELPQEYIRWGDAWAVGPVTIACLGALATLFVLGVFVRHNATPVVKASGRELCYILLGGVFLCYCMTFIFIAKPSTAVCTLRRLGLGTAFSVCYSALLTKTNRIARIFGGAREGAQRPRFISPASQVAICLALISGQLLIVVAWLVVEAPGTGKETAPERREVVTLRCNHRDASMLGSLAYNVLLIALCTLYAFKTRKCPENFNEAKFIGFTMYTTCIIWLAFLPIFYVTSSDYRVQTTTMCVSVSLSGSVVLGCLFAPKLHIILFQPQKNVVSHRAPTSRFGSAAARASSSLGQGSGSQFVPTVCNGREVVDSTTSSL

[10] = target: T4, Metabotropic glutamate receptor 3 (Homo sapiens, UniProt Q14832); assay: Positive allosteric modulation of mGlu3 receptor assessed as potentiation of glutamate-induced calcium mobilization; type: functional
T4 sequence (Q14832 whole entry): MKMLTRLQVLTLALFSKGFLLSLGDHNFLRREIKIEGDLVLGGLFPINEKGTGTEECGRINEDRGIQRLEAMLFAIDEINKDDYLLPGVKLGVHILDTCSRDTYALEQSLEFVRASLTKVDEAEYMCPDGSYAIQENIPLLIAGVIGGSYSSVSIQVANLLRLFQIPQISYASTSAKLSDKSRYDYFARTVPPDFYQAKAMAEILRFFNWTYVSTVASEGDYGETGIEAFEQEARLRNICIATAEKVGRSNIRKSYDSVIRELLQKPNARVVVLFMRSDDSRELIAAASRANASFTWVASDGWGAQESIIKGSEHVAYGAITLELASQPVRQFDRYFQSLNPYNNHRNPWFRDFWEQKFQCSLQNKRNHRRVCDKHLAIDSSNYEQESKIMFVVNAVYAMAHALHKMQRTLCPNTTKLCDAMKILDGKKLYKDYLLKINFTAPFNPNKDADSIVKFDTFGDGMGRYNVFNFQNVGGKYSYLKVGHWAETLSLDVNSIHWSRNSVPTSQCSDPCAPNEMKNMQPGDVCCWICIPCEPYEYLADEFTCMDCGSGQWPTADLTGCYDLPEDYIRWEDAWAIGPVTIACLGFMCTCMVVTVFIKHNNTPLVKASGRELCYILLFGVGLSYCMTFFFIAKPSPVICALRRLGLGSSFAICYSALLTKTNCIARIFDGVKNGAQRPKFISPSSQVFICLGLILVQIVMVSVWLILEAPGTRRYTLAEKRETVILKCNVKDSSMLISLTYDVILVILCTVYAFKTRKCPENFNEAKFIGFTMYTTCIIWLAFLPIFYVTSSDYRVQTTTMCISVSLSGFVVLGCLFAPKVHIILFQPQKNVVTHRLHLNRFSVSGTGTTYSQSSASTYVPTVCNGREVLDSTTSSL

[11] = target: T5, Metabotropic glutamate receptor 5 (Homo sapiens, UniProt P41594); assay: Positive allosteric modulation of mGlu5 receptor assessed as potentiation of glutamate-induced calcium mobilization; type: functional
T5 sequence (P41594 whole entry): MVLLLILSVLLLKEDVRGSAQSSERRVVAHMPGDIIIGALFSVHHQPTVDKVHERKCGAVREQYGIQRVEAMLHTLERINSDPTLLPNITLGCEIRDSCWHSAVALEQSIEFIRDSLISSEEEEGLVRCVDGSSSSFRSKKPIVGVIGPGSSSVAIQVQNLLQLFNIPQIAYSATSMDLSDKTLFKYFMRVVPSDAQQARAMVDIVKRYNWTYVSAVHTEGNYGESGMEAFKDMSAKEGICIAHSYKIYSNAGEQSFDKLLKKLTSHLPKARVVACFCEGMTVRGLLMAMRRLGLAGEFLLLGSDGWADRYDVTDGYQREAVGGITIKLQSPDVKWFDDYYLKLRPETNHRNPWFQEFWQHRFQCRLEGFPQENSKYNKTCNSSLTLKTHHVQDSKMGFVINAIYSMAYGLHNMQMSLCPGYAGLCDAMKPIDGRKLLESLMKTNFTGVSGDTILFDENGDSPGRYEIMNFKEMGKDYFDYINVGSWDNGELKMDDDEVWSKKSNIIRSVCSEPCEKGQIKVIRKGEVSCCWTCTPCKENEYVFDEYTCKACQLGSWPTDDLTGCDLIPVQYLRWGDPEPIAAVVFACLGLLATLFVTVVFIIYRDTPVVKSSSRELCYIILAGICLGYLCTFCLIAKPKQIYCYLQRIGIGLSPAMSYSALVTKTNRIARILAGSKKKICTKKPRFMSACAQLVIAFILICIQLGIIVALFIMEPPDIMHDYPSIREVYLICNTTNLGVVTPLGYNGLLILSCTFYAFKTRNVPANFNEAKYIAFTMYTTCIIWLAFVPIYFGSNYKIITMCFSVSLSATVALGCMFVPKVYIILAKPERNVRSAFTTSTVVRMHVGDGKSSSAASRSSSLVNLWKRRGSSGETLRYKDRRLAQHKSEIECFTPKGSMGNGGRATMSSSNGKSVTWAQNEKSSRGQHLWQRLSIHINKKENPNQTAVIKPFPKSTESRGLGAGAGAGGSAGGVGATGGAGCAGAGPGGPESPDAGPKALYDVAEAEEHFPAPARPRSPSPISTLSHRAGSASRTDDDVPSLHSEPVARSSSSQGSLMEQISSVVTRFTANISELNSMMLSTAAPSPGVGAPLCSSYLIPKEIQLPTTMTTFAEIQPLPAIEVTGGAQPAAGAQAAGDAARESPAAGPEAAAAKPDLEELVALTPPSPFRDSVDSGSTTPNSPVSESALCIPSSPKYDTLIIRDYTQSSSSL

[12] = target: T6, Metabotropic glutamate receptor 7 (Homo sapiens, UniProt Q14831); assay: Positive allosteric modulation of mGlu7 receptor assessed as potentiation of glutamate-induced calcium mobilization; type: functional
T6 sequence (Q14831 whole entry): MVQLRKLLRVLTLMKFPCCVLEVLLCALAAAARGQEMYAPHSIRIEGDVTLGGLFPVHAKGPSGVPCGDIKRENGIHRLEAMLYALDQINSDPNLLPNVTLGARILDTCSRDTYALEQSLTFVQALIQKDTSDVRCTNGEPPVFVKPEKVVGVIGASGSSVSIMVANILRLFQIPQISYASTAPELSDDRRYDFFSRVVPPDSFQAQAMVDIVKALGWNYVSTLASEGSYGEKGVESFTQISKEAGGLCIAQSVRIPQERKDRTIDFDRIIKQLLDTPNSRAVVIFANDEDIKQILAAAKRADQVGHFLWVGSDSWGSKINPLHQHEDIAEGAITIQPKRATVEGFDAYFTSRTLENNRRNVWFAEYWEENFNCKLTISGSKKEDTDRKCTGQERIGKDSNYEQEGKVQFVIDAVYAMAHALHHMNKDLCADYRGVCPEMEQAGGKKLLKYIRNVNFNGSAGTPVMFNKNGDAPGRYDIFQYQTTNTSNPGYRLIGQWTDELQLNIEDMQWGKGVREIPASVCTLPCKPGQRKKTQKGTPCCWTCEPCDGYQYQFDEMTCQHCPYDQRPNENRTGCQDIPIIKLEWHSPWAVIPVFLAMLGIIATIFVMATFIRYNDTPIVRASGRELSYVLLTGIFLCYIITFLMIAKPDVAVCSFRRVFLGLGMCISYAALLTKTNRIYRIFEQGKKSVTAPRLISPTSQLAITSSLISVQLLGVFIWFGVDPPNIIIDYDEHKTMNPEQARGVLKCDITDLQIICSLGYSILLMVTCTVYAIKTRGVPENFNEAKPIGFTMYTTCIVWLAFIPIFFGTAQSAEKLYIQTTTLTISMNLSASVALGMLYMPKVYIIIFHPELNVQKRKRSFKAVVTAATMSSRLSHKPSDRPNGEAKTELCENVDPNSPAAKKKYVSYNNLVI

[13] = target: T2, Metabotropic glutamate receptor 1; assay: Negative allosteric modulation of mGlu1 receptor
[14] = target: T3, Metabotropic glutamate receptor 2; assay: Negative allosteric modulation of mGlu2 receptor
[15] = target: T4, Metabotropic glutamate receptor 3; assay: Negative allosteric modulation of mGlu3 receptor
[16] = target: T5, Metabotropic glutamate receptor 5; assay: Negative allosteric modulation of mGlu5 receptor
[17] = target: T6, Metabotropic glutamate receptor 7; assay: Negative allosteric modulation of mGlu7 receptor
[18] = Lipophilicity, log D of the compound at pH 7.4; type: physicochemical; conditions: buffer
[19] = Kinetic solubility of the compound at pH 1.5 at room temperature; type: physicochemical; conditions: buffer, read-out: Kinetic_solubility; procedure, shortened: as §1
P-gp (MDR1) [20] = assay: Apparent permeability from apical to basolateral side of dog MDCK cells expressing human MDR1 by P-gp substrate assay; type: ADME, cell-based, Canis lupus familiaris
Procedure, shortened: (§3)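 MDCK cells transfected with human MDR1, used as a P-gp substrate assay. Permeability measured in both directions, apical-to-basolateral and basolateral-to-apical. The efflux ratio is taken as B→A over A→B.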

P-gp (MDR1) [21] = assay: Apparent permeability from basolateral to apical side of dog MDCK cells expressing human MDR1 by P-gp substrate assay; type: ADME, cell-based, Canis lupus familiaris; procedure, shortened: as §3
[22] = Fraction unbound in rat brain; type: ADME, tissue-based
Procedure, shortened: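 Brain free fraction determined by dialysis of rat brain homogenate.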

[23] = Fraction unbound in rat plasma; type: ADME, cell-free
[24] = Plasma concentration in Sprague-Dawley rat at 10 mg/kg, po after 1 hr; type: ADME, organism-based; parameters: dose 10 mg/kg, route oral
Procedure, shortened: (§4)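 Sprague-Dawley rats given 10 mg/kg orally as a suspension in 20% aqueous hydroxypropyl-β-cyclodextrin. Plasma and brain levels taken at 1 h post-dose. Brain/plasma ratio derived from these levels.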

[25] = Drug uptake in Sprague-Dawley rat brain at 10 mg/kg, po after 1 hr; type: ADME, organism-based; parameters: dose 10 mg/kg, route oral; conditions: read-out: Drug uptake; procedure, shortened: as §4
[26] = Ratio of drug level in brain to plasma of Sprague-Dawley rat at 10 mg/kg, po after 1 hr; type: ADME, organism-based; parameters: dose 10 mg/kg, route oral; conditions: read-out: BPR; procedure, shortened: as §4
[27] = Fraction unbound in human plasma; type: ADME, cell-free
[28] = target: T1, Metabotropic glutamate receptor 4; assay: Positive allosteric modulation of human mGlu4 receptor expressed in BHK cells assessed as potentiation of glutamate-induced response after 1 hr by FLIPR assay relative to glutamate; type: cell-based
Procedure, shortened: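 BHK cells stably co-expressing human mGlu4 and murine G-protein […], grown in DMEM at 37 °C, 5% CO₂. Cells seeded 24 h before assay, then loaded with Calcium 3 no-wash dye in HBSS/HEPES pH 7.4 with 0.1% BSA and 2.5 mM probenecid for 1 h at 37 °C. FLIPR calcium read after stimulation with EC₂₀ glutamate plus compound. Emax is percent of maximal glutamate response. Mean of ≥2 independent duplicate experiments.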

[29] = Drug uptake in Sprague-Dawley rat cerebrospinal fluid at 10 mg/kg, sc after 1 hr

| EC50 [1] [µM] | solubility kinetic [2] [µM] | Papp [3] [×10⁻⁶ cm/s] | CL [4] [mL/min] | CL [5] [L/min] | fraction unbound [6] | fraction unbound [7] | EC50 [8] [µM] | EC50 [9] [µM] | EC50 [10] [µM] | EC50 [11] [µM] | EC50 [12] [µM] | IC50 [13] [µM] | IC50 [14] [µM] | logD [18] | solubility kinetic [19] [µM] | fraction unbound [22] | fraction unbound [23] | concentration at 1 h [24] [ng/mL] | concentration at 1 h [25] [ng/g] | SMILES | other results |
| --- | --- | --- | --- | --- | --- | --- | --- | --- | --- | --- | --- | --- | --- | --- | --- | --- | --- | --- | --- | --- | --- |
| 0.22 | 0.1 (≈ 0.0269 µg/mL) | 3 | 37 | 5.6 | 0.023 | 0.008 | > 10 | > 10 | > 10 | > 10 | > 10 | > 10 | > 10 | 4 | 220 (≈ 59.3 µg/mL) | 0.0043 | 0.023 | 987 | 517 | c1ccc(Nc2nc3c(s2)CCc2[nH]ncc2-3)nc1 | IC50 [15]: > 10 µM; IC50 [16]: > 10 µM; IC50 [17]: > 10 µM; Papp A→B (P-gp (MDR1) [20]): 22 ×10⁻⁶ cm/s; Papp B→A (P-gp (MDR1) [21]): 7.7 ×10⁻⁶ cm/s; Kp at 1 h [26]: 0.5 |
| 0.007 | 3 (≈ 0.853 µg/mL) | 1.5 | 92 | 9 | 0.006 | 0.031 | > 10 | > 10 | > 10 | > 10 | > 10 | > 10 | > 10 | 3.8 | 100 (≈ 28.4 µg/mL) | 0.016 | 0.006 | 0.7 | 3.1 | c1cnc(Nc2nc3c(s2)CCCc2[nH]ncc2-3)nc1 | IC50 [15]: > 10 µM; IC50 [16]: > 10 µM; IC50 [17]: > 10 µM; Papp A→B (P-gp (MDR1) [20]): 33 ×10⁻⁶ cm/s; Papp B→A (P-gp (MDR1) [21]): 21 ×10⁻⁶ cm/s |
| 0.41 | 120 (≈ 29.2 µg/mL) | 32.9 | 61 | 11 |  |  |  |  |  |  |  |  |  | 3.1 | 220 (≈ 53.5 µg/mL) | 0.014 | 0.092 | 766 | 744 | c1ccc(Nc2nc(-c3cn[nH]c3)cs2)nc1 | fraction unbound [27]: 0.035; Emax [28]: 72%; Kp at 1 h [26]: 1; concentration at 1 h [29]: 52 ng/mL |
| 0.009 | 1.2 (≈ 0.34 µg/mL) | 9.4 | 36 | 10 | 0.011 | 0.006 | > 10 | > 10 | > 10 | > 10 | > 10 | > 10 | > 10 | 5 | 240 (≈ 68 µg/mL) | 0.0043 | 0.011 | 259 | 200 | c1ccc(Nc2nc3c(s2)CCCc2[nH]ncc2-3)nc1 | IC50 [15]: > 10 µM; IC50 [16]: > 10 µM; IC50 [17]: > 10 µM; Papp A→B (P-gp (MDR1) [20]): 24 ×10⁻⁶ cm/s; Papp B→A (P-gp (MDR1) [21]): 13 ×10⁻⁶ cm/s; Kp at 1 h [26]: 0.8 |
